Test results: ChEMBL document CHEMBL1154529, “Conformationally constrained opioid ligands: the Dmt-Aba and Dmt-Aia versus Dmt-Tic scaffold” (Bioorg Med Chem Lett, 2009)
Residues, ends and D or L forms follow the SMILES beside them.

Legend:
Mu-type opioid receptor [1] = molecular target: Mu-type opioid receptor (Rattus norvegicus, UniProt P33535); experiment: Displacement of [3H]DAMGO from mu opioid receptor in Sprague-Dawley rat brain synaptosomal membranes; type: cell membranes, Membrane
Procedure, shortened: (§1)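 Radioligand competition in rat brain synaptosomal preparations. Peptides tested at five to eight graded doses, each assay in duplicate, repeated three to six times on several different synaptosomal preparations. Ki calculated by Cheng–Prusoff; mean ± SEM.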

[2] = molecular target: Delta-type opioid receptor (Rattus norvegicus, UniProt P33533); experiment: Displacement of [3H]DPDPE from delta opioid receptor in Sprague-Dawley rat brain synaptosomal membranes; type: cell membranes, Membrane; procedure, shortened: as §1
Delta-type opioid receptor (Rattus norvegicus, UniProt P33533), sequence (P33533 whole entry): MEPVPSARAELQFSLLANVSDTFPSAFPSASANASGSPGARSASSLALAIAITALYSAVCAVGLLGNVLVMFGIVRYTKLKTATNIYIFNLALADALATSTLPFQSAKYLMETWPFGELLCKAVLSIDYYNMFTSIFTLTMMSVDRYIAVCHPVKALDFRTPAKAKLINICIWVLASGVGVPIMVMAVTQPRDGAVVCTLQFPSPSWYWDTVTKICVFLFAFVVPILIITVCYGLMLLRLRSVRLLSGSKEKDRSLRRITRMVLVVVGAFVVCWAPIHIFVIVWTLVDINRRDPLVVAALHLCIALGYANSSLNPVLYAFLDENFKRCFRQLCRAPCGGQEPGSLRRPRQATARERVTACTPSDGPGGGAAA

Rattus norvegicus [3] = species: Rattus norvegicus; experiment: Selectivity ratio of Ki for Sprague-Dawley rat delta opioid receptor to Ki for Sprague-Dawley rat mu opioid receptor
Mu-type opioid receptor [4] = molecular target: Mu-type opioid receptor (Cavia porcellus, UniProt P97266); experiment: Agonist activity at mu opioid receptor in Hartley guinea pig assessed as inhibition of electrically evoked ileum contraction by GPI test; type: functional, tissue-based
Mu-type opioid receptor (Cavia porcellus, UniProt P97266), sequence (P97266 whole entry): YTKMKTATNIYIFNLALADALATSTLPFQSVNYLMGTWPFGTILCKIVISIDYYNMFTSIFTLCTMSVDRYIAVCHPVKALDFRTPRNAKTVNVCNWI
Procedure, shortened: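 Isolated tissue bioassays: mouse vas deferens (delta) and guinea-pig ileum (mu). Agonism expressed as IC50 read from dose–response curves. Internal standards were deltorphin C (MVD) and dermorphin (GPI). Mean ± SEM of at least six fresh tissue samples.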

Rattus norvegicus [5] = species: Rattus norvegicus; experiment: Selectivity ratio of Ki for Sprague-Dawley rat mu opioid receptor to Ki for Sprague-Dawley rat delta opioid receptor
[6] = molecular target: T1, Delta-type opioid receptor (Mus musculus, UniProt P32300); experiment: Antagonist activity at delta opioid receptor in mouse assessed as effect on electrically evoked vas-deferens contraction by MVD test; type: functional; details: read-out: pA2 (converted)
T1 sequence (P32300 whole entry): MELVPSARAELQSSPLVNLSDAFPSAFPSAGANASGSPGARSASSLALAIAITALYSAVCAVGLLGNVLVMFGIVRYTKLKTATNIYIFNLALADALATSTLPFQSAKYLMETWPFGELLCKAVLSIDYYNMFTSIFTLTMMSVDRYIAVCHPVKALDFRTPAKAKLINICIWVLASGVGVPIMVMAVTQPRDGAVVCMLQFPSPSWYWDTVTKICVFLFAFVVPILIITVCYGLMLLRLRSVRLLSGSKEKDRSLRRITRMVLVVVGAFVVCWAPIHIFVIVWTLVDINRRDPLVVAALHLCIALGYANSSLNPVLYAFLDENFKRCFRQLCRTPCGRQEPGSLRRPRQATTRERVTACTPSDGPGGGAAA

[7] = molecular target: T1, Delta-type opioid receptor; experiment: Agonist activity at delta opioid receptor in mouse assessed as inhibition of electrically evoked vas-deferens contraction by MVD test

Mu-type opioid receptor (Rattus norvegicus, UniProt P33535), sequence (P33535 whole entry): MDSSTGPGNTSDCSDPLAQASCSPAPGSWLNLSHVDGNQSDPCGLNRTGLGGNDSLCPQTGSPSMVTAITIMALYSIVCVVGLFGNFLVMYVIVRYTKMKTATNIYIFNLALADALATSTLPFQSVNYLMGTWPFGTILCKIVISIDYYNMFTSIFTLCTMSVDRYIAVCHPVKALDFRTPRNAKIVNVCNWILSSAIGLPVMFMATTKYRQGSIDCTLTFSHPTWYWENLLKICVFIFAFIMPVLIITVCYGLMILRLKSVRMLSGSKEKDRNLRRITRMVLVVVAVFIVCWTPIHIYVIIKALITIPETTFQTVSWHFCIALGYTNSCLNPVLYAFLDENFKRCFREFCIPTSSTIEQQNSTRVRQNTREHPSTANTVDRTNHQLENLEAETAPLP

| Compound | Ki (Mu-type opioid receptor [1]) | Ki [2] | Ratio Ki (Rattus norvegicus [3]) | IC50 (Mu-type opioid receptor [4]) | Ratio Ki (Rattus norvegicus [5]) | Kb [6] | IC50 [7] |
| --- | --- | --- | --- | --- | --- | --- | --- |
| Cc1cc(O)cc(C)c1C[C@H](N)C(=O)N[C@H]1Cc2ccccc2CN([C@@H](CC(=O)O)C(=O)NCc2ccccc2)C1=O | 630 nM | 1480 nM | 2.3 |  |  |  |  |
| Cc1cc(O)cc(C)c1C[C@H](N)C(=O)N[C@H]1Cc2c([nH]c3ccccc23)CN(CC(=O)NCc2ccccc2)C1=O | 50 nM | 358 nM | 7.2 | 1800 nM |  |  |  |
| Cc1cc(O)cc(C)c1C[C@@H](C(=O)N[C@@H]1Cc2c([nH]c3ccccc23)CN(CC(=O)NCc2ccccc2)C1=O)N(C)C | 133 nM | 681 nM | 5 |  |  |  |  |
| Cc1cc(O)cc(C)c1C[C@@H](C(=O)N[C@@H]1Cc2c([nH]c3ccccc23)CN(CC(=O)O)C1=O)N(C)C | 10100 nM | 1150 nM |  |  | 8.8 |  |  |
| Cc1cc(O)cc(C)c1C[C@H](N)C(=O)N1Cc2ccccc2C[C@H]1C(=O)NCC(=O)NCc1ccccc1 (HELM PEPTIDE1{[Cc1cc(O)cc(C)c1C[C@H](N)C(=O)[*:2]].[Tic].G.[c1ccc(CN[*:1])cc1]}$$$$V2.0) |  |  |  |  | 5.2 | 0.501 nM |  |
| Cc1cc(O)cc(C)c1C[C@H](N)C(=O)N[C@H]1Cc2c([nH]c3ccccc23)CN(CC(=O)O)C1=O | 1450 nM | 806 nM |  | > 20000 nM | 1.8 |  |  |
| Cc1cc(O)cc(C)c1C[C@H](N)C(=O)N[C@H]1Cc2c([nH]c3ccccc23)CN(CC(=O)OCc2ccccc2)C1=O | 244 nM | 4060 nM | 17 |  |  |  |  |
| Cc1cc(O)cc(C)c1C[C@H](N)C(=O)N[C@H]1Cc2ccccc2CN(CC(=O)NCc2ccccc2)C1=O | 0.46 nM | 11 nM | 24 |  |  |  |  |
| Cc1cc(O)cc(C)c1C[C@H](N)C(=O)N[C@H]1Cc2ccccc2CN([C@@H](CCCCN)C(=O)NCc2ccccc2)C1=O | 10.1 nM | 290 nM | 29 | 3270 nM |  |  |  |
| Cc1cc(O)cc(C)c1C[C@H](N)C(=O)N[C@@H]1Cc2c([nH]c3ccccc23)CN(CC(=O)O)C1=O | 2900 nM | 720 nM |  |  | 4 |  |  |
| Cc1cc(O)cc(C)c1C[C@H](N)C(=O)N[C@@H]1Cc2c([nH]c3ccccc23)CN(CC(=O)NCc2ccccc2)C1=O | 3.35 nM | 161 nM | 48 | 14.9 nM |  |  | 1500 nM |
| Cc1cc(O)cc(C)c1C[C@@H](C(=O)N[C@H]1Cc2ccccc2CNC1=O)N(C)C | 64.9 nM | 20.5 nM |  | > 20000 nM | 3.2 | 63.1 nM | > 20000 nM |
| Cc1cc(O)cc(C)c1C[C@H](N)C(=O)N[C@H]1Cc2ccccc2CNC1=O | 12.4 nM | 368 nM | 30 | 631 nM |  |  |  |
| Cc1cc(O)cc(C)c1C[C@@H](C(=O)N[C@H]1Cc2c([nH]c3ccccc23)CN(CC(=O)O)C1=O)N(C)C | 875 nM | 6.64 nM |  | > 20000 nM | 132 | 5.01 nM | > 20000 nM |
